Assay results from the RNAGym collection of RNA variant scans (doi:10.1038/s41586-018-0170-7).

B1: tRNA (parent)
chain: GUUCCGUUGGCGUAAUGGUAACGCGUCUCCCUCCUAAGGAGAAGACUGCGGGUUCGAGUCCCGUACGGAACG

Variants of: B1
Assay: yeast fitness, log relative to wild type (ln ratio); higher = fitter; tRNA-Arg(CCU), competitive growth, 37 C, 1 M NaCl
Summary of the method: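 Fitness is the natural log of a genotype's generation count divided by that of the wild type. A combinatorial library of tRNA-Arg(CCU) variants sat on a HIS3 centromeric plasmid in BY4742 lacking the chromosomal gene, from two independent transformations. Pools grew 4 generations in SC-HIS at 30 °C, then ~6.5 generations (~26.5 h) in SC-HIS 1M NaCl at 37 °C, with three outputs per input. Generations came from OD-scaled log2 output/input frequency, inverse-variance weighted across replicates, with variants counted by 125 bp paired-end Illumina sequencing.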

Variant	yeast fitness (ln)
AGUCCGUUGGCGUAAUGGUAACGCGUCUCCCUCCUAAGGAGAAGACUGCGGGUUCGAGUCCCGUAAGGAUUG [G1A U2G C66A A70U C71U]	-0.146
AGUCCGUUGGCGUAAUGGUAACGCGUUUCCCUCCUAAGGAGAAGACUGCGGGUUCGAGUCCCGUAAGGGUUG [G1A U2G C27U C66A A69G A70U C71U]	-0.342
AGUCCGUUGGCGUAAUGGUAACGCGUCUCCCUCCUAAGGAGAAGAUUGCGGGUUCGAGUCCCGUAUGGAUUG [G1A U2G C46U C66U A70U C71U]	-0.185
AGUCCGUUGGCGUAAUGGUAACGCGUCUCCCUCCUAAGGAGAAGAUUGCGGGUUCGAGUCCCGUACGGAGCG [G1A U2G C46U A70G]	-0.103
AGUCCGUUGGCGUAAUGGUAACGCGUCUCCCUCCUAAGGAGAAGAUUGCGGGUUCGAGUCCCGUACGGAUCG [G1A U2G C46U A70U]	-0.115
AGUCCGUUGGCGUAAUGGUAACGCGUUUCCCUCCUAAGGAGAAGACUGCGGGUUCGAGUCCCGUAUGGAUUG [G1A U2G C27U C66U A70U C71U]	-0.365
AGUCCGUUGGCGUAAUGGUAACGCGUCUCCCUCCUAAGGAGAAGACUGCGGGUUCGAGUCCCGUAUGGGAUG [G1A U2G C66U A69G C71U]	-0.254
AGUCCGUUGGCGUAAUGGUAACGCGUCUCCCUCCUAAGGAGAAGACUGCGGGUUCGAGUCCCGUAUGGAGUG [G1A U2G C66U A70G C71U]	-0.187
AGUCCGUUGGCGUAAUGGUAACGCGUCUCCCUCCUAAGGAGAAGACUGCGGGUUCGAGUCCCGUAUGGGUUG [G1A U2G C66U A69G A70U C71U]	-0.435
AGUCCGUUGGCGUAAUGGUAACGCGUCUCCCUCCUAAGGAGAAGACUGCGGGUUCGAGUCCCGUAAGGAGCG [G1A U2G C66A A70G]	-0.114
AGUCCGUUGGCGUAAUGGUAACGCGUCUCCCUCCUAAGGAGAAGACUGCGGGUUCGAGUCCCGUAAGGAUCG [G1A U2G C66A A70U]	-0.0922
AGUCCGUUGGCGUAAUGGUAACGCGUUUCCCUCCUAAGGAGAAGACUGCGGGUUCGAGUCCCGUAAGGAAUG [G1A U2G C27U C66A C71U]	-0.147
AGUCCAUUGGCGUAAUGGUAACGCGUCUCCCUCCUAAGGAGACGACUGCGGGUUCGAGUCCCGUACGGGGCG [G1A U2G G6A A43C A69G A70G]	-0.238
AGUCCGUUGGCGUAAUGGUAACGCGUCUCCCUCCUAAGGAGAAGAUUGCGGGUUCGAGUCCCGUACGGGAUG [G1A U2G C46U A69G C71U]	-0.0958
AGUCCGUUGGCGUAAUGGUAACGCGUCUCCCUCCUAAGGAGAAGAUUGCGGGUUCGAGUCCCGUAUGGAGUG [G1A U2G C46U C66U A70G C71U]	-0.161
AGUCCGUUGGCGUAAUGGUAACGCGUCUCCCUCCUAAGGAGAAGAUUGCGGGUUCGAGUCCCGUAUGGGUUG [G1A U2G C46U C66U A69G A70U C71U]	-0.321
AGUCCGUUGGCGUAAUGGUAACGCGUCUCCCUCCUAAGGAGAAGAUUGCGGGUUCGAGUCCCGUACGGGUCG [G1A U2G C46U A69G A70U]	-0.238
AGUCCGUUGGCGUAAUGGUAACGCGUCUCCCUCCUAAGGAGAAGAUUGCGGGUUCGAGUCCCGUACGGGGCG [G1A U2G C46U A69G A70G]	-0.163
AGUCCAUUGGCGUAAUGGUAACGCGUCUCCCUCCUAAGGAGACGACUGCGGGUUCGAGUCCCGUACGGAACG [G1A U2G G6A A43C]	-0.238

Variant	yeast fitness (ln)
AGUCCGUUGGCGUAAUGGUAACGCGUCUCCCUCCUAAGGAGAAGAUUGCGGGUUCGAGUCCCGUACGGGACG [G1A U2G C46U A69G]	-0.13
AGUCCGUUGGCGUAAUGGUAACGCGUUUCCCUCCUAAGGAGAAGACUGCGGGUUCGAGUCCCGUAAGGAGCG [G1A U2G C27U C66A A70G]	-0.25
AGUCCGUUGGCGUAAUGGUAACGCGUUUCCCUCCUAAGGAGAAGACUGCGGGUUCGAGUCCCGUAAGGAUCG [G1A U2G C27U C66A A70U]	-0.165
AGUCCGUUGGCGUAAUGGUAACGCGUCUCCCUCCUAAGGAGAAGAUUGCGGGUUCGAGUCCCGUAUGGAGCG [G1A U2G C46U C66U A70G]	-0.148
AGUCCGUUGGCGUAAUGGUAACGCGUCUCCCUCCUAAGGAGAAGAUUGCGGGUUCGAGUCCCGUAUGGAUCG [G1A U2G C46U C66U A70U]	-0.0831
AGUCCGUUGGCGUAAUGGUAACGCGUUUCCCUCCUAAGGAGAAGACUGCGGGUUCGAGUCCCGUAUGGAGUG [G1A U2G C27U C66U A70G C71U]	-0.321
AGUCCGUUGGCGUAAUGGUAACGCGUCUCCCUCCUAAGGAGAAGAUUGCGGGUUCGAGUCCCGUAAGGGUCG [G1A U2G C46U C66A A69G A70U]	-0.0906
AGUCCGUUGGCGUAAUGGUAACGCGUUUCCCUCCUAAGGAGAAGACUGCGGGUUCGAGUCCCGUAAGGAUUG [G1A U2G C27U C66A A70U C71U]	-0.243
AGUCCGUUGGCGUAAUGGUAACGCGUCUCCCUCCUAAGGAGAAGACUGCGGGUUCGAGUCCCGUACGGAAUG [G1A U2G C71U]	-0.218
AGUCCGUUGGCGUAAUGGUAACGCGUCUCCCUCCUAAGGAGAAGACUGCGGGUUCGAGUCCCGUAUGGGUCG [G1A U2G C66U A69G A70U]	-0.197
AGUCCGUUGGCGUAAUGGUAACGCGUCUCCCUCCUAAGGAGAAGACUGCGGGUUCGAGUCCCGUAUGGGGCG [G1A U2G C66U A69G A70G]	-0.243
AGUCCGUUGGCGUAAUGGUAACGCGUCUCCCUCCUAAGGAGAAGACUGCGGGUUCGAGUCCCGUAUGGAUUG [G1A U2G C66U A70U C71U]	-0.486
AGUCCGUUGGCGUAAUGGUAACGCGUCUCCCUCCUAAGGAGAAGAUUGCGGGUUCGAGUCCCGUAAGGAGUG [G1A U2G C46U C66A A70G C71U]	-0.198
AGUCCGUUGGCGUAAUGGUAACGCGUCUCCCUCCUAAGGAGAAGAUUGCGGGUUCGAGUCCCGUACGGAGUG [G1A U2G C46U A70G C71U]	-0.166
AGUCCGUUGGCGUAAUGGUAACGCGUUUCCCUCCUAAGGAGAAGACUGCGGGUUCGAGUCCCGUAUGGAAUG [G1A U2G C27U C66U C71U]	-0.244
AGUCCGUUGGCGUAAUGGUAACGCGUCUCCCUCCUAAGGAGAAGAUUGCGGGUUCGAGUCCCGUAUGGAACG [G1A U2G C46U C66U]	-0.0764
AGUCCGUUGGCGUAAUGGUAACGCGUCUCCCUCCUAAGGAGAAGAUUGCGGGUUCGAGUCCCGUACGGGUUG [G1A U2G C46U A69G A70U C71U]	-0.0215
AGUCCGUUGGCGUAAUGGUAACGCGUUUCCCUCCUAAGGAGAAGACUGCGGGUUCGAGUCCCGUAUGGGAUG [G1A U2G C27U C66U A69G C71U]	-0.395
